This is an account of results in ChEMBL document CHEMBL1131198, “From micromolar to nanomolar affinity: a systematic approach to identify the binding site of CGRP at the human calcitonin gene-related peptide 1 receptor” (J Med Chem, 1998).

Numbered stars: 1 amine (or outer) side, 2 acyl side, 3 side chain; on linkers, the order of the positions; unused ones are H or OH. Square brackets hold non-standard residues; d marks the D form. Peptide text beside a SMILES is read from it. X1 = O=C(C1(c2ccccc2)CC1CN[*:1])[*:2]; Hyp = O=C(O)[C@@H]1C[C@@H](O)CN1; X2 = O=C(C1CC1CN[*:1])[*:2]; Aib = CC(C)(N)C(=O)O

Sequence of Calcitonin gene-related peptide type 1 receptor (Homo sapiens, UniProt O60894+Q16602) (Q16602 whole entry, one chain of several): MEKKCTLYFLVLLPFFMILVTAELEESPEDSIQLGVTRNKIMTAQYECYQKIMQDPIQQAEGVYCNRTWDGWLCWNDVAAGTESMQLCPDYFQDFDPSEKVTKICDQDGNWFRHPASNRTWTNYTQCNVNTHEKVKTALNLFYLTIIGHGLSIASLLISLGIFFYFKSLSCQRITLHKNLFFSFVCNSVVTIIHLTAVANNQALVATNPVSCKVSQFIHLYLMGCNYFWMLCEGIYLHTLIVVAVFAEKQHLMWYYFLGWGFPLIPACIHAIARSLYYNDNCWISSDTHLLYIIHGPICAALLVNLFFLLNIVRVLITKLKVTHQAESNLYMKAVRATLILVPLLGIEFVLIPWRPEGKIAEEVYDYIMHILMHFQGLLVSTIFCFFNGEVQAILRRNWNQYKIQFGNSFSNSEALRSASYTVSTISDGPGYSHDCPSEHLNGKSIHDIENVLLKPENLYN
Sequence of Calcitonin gene-related peptide type 1 receptor (Homo sapiens, UniProt Q16602) (Q16602 whole entry): as the sequence (Q16602 whole entry, one chain of several) above

The first assay has as its target Calcitonin gene-related peptide type 1 receptor (Homo sapiens, UniProt O60894+Q16602). The experiment in a line: (§1) CGRP1 receptor affinity on human neuroblastoma cells SK-N-MC, which selectively express the human CGRP1 receptor. The procedure, abridged: (§2)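 SK-N-MC membranes (cells grown in DMEM, detached with PBS/0.02% EDTA, homogenized, pellet in Tris buffer pH 7.40 with 1% BSA, 0.1% bacitracin, stored -80 °C) diluted 1:10 in assay buffer (50 mM Tris, 150 mM NaCl, 5 mM MgCl2, 1 mM EDTA, pH 7.40).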
Broadly, the IC50 is the concentration that gives 50% inhibition. Take Ac-VPTDVGAFAF-OH: the IC50 was 0.3 µM.
The same measure, in the same setting: the value for H-FVPTDVGSQAF-OH was 1.2 µM; that for H-NVAPRSKISPEAF-OH was 10 µM; that for H-FVPTDVGAHAF-OH was 0.36 µM.
Same read-out and setting: the value for H-YVPTNVGSEAY-OH was 32 µM; that for `CC(C)[C@H](NC(=O)[C@H](CC(N)=O)NC(=O)[C@@H](NC(=O)[C@@H]1CCCN1C(=O)[C@@H](NC(=O)[C@H](N)Cc1ccc(O)cc1)C(C)C)[C@@H](C)O)C(=O)NCC(=O)N[C@@H](CO)C(=O)N[C@@H](CCC(=O)O)C(=O)N[C@@H](C)C(=O)N[C@@H](Cc1ccccc1)C(=O)O` was 80 µM; that for `CC(C)[C@H](NC(=O)[C@H](CC(=O)O)NC(=O)[C@@H](NC(=O)[C@@H]1CCCN1C(=O)[C@@H](NC(=O)[C@@H](N)Cc1ccccc1)C(C)C)[C@@H](C)O)C(=O)NCC(=O)N1CCCC[C@H]1C(=O)N[C@@H](Cc1ccccc1)C(=O)N[C@@H](C)C(=O)N[C@@H](Cc1ccccc1)C(=O)O` was 0.91 µM.
On the same count and under the same terms, the value for `CC(C)[C@H](NC(=O)[C@H](CC(=O)O)NC(=O)[C@@H](NC(=O)[C@@H]1CCCN1C(=O)[C@@H](NC(=O)[C@@H](N)Cc1ccccc1)C(C)C)[C@@H](C)O)C(=O)NCC(=O)NC(C)(C)C(=O)N[C@@H](Cc1ccccc1)C(=O)N[C@@H](C)C(=O)N[C@@H](Cc1ccccc1)C(=O)O` (H-FVPTDVG[Aib]FAF-OH) was 0.17 µM; that for H-NFVPTNVGSQGY-OH was 10 µM.
Consider H-FVPTNVGSEPF-OH, for which the half-maximal inhibitory concentration (IC50) was greater than 10 µM.
The same measure, in the same setting: the value for H-YVPTNVGSQAF-OH was 6.9 µM; that for H-FVPTPVGSEAF-OH was 4.5 µM.
Turning to H-NFVPRSKISPEAF-OH, the IC50 came to 10 µM.
On the same count and under the same terms, the value for H-FVPTDVGSEAF-OH was greater than 3 µM; that for H-YAPTNVGSEAF-OH was 8 µM; that for `CC(C)[C@H](NC(=O)[C@H](CC(=O)O)NC(=O)[C@@H](NC(=O)[C@@H]1CCCN1C(=O)[C@@H](NC(=O)[C@@H](N)Cc1ccccc1)C(C)C)[C@@H](C)O)C(=O)NCC(=O)NCC1CC1C(=O)N[C@@H](Cc1ccccc1)C(=O)N[C@@H](C)C(=O)N[C@@H](Cc1ccccc1)C(=O)O` (some centres not stated) (H-FVPTDVG[X2]FAF-OH) was greater than 3 µM.
The same measure, in the same setting: the value for Ac-FVPTDVGAFAF-OH was 0.205 µM.
Still for that read-out and setting: the value for H-FVPTNVGSPAF-OH was greater than 10 µM; that for H-NVAPTNVGSQGY-OH was 10 µM.
For the compound H-FPPTNVGSEAF-OH, the IC50 is 3.4 µM.
As to `CC(C)[C@H](NC(=O)[C@H](CC(N)=O)NC(=O)[C@@H](NC(=O)[C@@H]1CCCN1C(=O)[C@@H](NC(=O)[C@@H](N)Cc1ccc(O)cc1)C(C)C)[C@@H](C)O)C(=O)NCC(=O)N[C@@H](CO)C(=O)N[C@@H](CCC(=O)O)C(=O)N[C@H](C)C(=O)N[C@@H](Cc1ccccc1)C(=O)O`, the IC50 was greater than 100 µM.
As for `CC(C)[C@H](NC(=O)[C@H](CC(N)=O)NC(=O)[C@@H](NC(=O)[C@@H]1CCCN1C(=O)[C@@H](NC(=O)[C@@H](N)Cc1ccc(O)cc1)C(C)C)[C@@H](C)O)C(=O)NCC(=O)N[C@@H](CO)C(=O)N[C@@H](CCC(=O)O)C(=O)N[C@@H](C)C(=O)N[C@@H](Cc1ccccc1)C(=O)O`, the IC50 is 3 µM.
Still for that read-out and setting: the value for `CC(C)[C@H](NC(=O)[C@H](CC(=O)O)NC(=O)[C@@H](NC(=O)[C@@H]1CCCN1C(=O)[C@@H](NC(=O)[C@@H](N)Cc1ccccc1)C(C)C)[C@@H](C)O)C(=O)NCC(=O)N1CCC[C@H]1C(=O)N[C@@H](Cc1ccccc1)C(=O)N[C@@H](C)C(=O)N[C@@H](Cc1ccccc1)C(=O)O` was 0.029 µM.
Turning to H-YVPTFVGSEAF-OH, the IC50 turned out to be 70 µM.
As for H-YPTNVGSEAF-OH, the IC50 is 24 µM.
Still for that read-out and setting: the value for H-YVFTNVGSEAF-OH was 45 µM; that for H-VPTDVGAFAF-OH was 0.2 µM.
Regarding H-YFPTNVGSEAF-OH, the IC50 is 14 µM.
With H-YTNVGSEAF-OH, the IC50 turned out to be 18 µM.
On the same count and under the same terms, the value for H-YVPSNVGSEAF-OH was greater than 100 µM.
The same measure, in the same setting: the value for H-NFVPRSKISPQGY-OH was 10 µM.
Still for that read-out and setting: the value for H-YVPTNVGAEAF-OH was 4 µM.
For `CC(C)[C@H](NC(=O)[C@@H](CC(N)=O)NC(=O)[C@@H](NC(=O)[C@@H]1CCCN1C(=O)[C@@H](NC(=O)[C@@H](N)Cc1ccc(O)cc1)C(C)C)[C@@H](C)O)C(=O)NCC(=O)N[C@@H](CO)C(=O)N[C@@H](CCC(=O)O)C(=O)N[C@@H](C)C(=O)N[C@@H](Cc1ccccc1)C(=O)O`, the IC50 was greater than 100 µM.
Same read-out and setting: the value for `CC(C)[C@H](NC(=O)[C@H](CC(N)=O)NC(=O)[C@@H](NC(=O)[C@@H]1CCCN1C(=O)[C@@H](NC(=O)[C@@H](N)Cc1ccc(O)cc1)C(C)C)[C@@H](C)O)C(=O)NCC(=O)N[C@H](CO)C(=O)N[C@@H](CCC(=O)O)C(=O)N[C@@H](C)C(=O)N[C@@H](Cc1ccccc1)C(=O)O` was greater than 100 µM; that for `CC(C)[C@H](NC(=O)[C@H](CC(=O)O)NC(=O)[C@@H](NC(=O)[C@@H]1CCCN1C(=O)[C@@H](NC(=O)[C@@H](N)Cc1ccccc1)C(C)C)[C@@H](C)O)C(=O)NCC(=O)N1C[C@H](O)C[C@H]1C(=O)N[C@@H](Cc1ccccc1)C(=O)N[C@@H](C)C(=O)N[C@@H](Cc1ccccc1)C(=O)O` was 0.62 µM.
Still for that read-out and setting: the value for `CC(C)[C@H](NC(=O)[C@H](CC(N)=O)NC(=O)[C@@H](NC(=O)[C@@H]1C[C@@H](O)CN1C(=O)[C@@H](NC(=O)[C@@H](N)Cc1ccc(O)cc1)C(C)C)[C@@H](C)O)C(=O)NCC(=O)N[C@@H](CO)C(=O)N[C@@H](CCC(=O)O)C(=O)N[C@@H](C)C(=O)N[C@@H](Cc1ccccc1)C(=O)O` (H-YV[Hyp]TNVGSEAF-OH) was 9 µM; that for Ac-FVPTNVGSEAF-OH was 4.5 µM.
As to Ac-PTDVGAFAF-OH, the half-inhibitory concentration (IC50) came to 0.49 µM.
Same read-out and setting: the value for H-YVPTNVGSEGF-OH was 51 µM.
Same read-out and setting: the value for H-YVPTNVGSKAF-OH was 6.5 µM; that for H-AVPTNVGSEAF-OH was 24 µM.
As to H-FVPPNVGSEAF-OH, the IC50 is greater than 10 µM.
The same measure, in the same setting: the value for H-YVPTLVGSEAF-OH was 7 µM; that for H-YVPTAVGSEAF-OH was greater than 100 µM; that for H-FVPTDVGAFAF-OH was 0.159 µM.
Take H-YVPTNVGSHAF-OH: the IC50 was determined as 4.28 µM.
The same measure, in the same setting: the value for H-FVPTNVGSEAF-OH was 3 µM; that for H-YVPTQVGSEAF-OH was 95 µM.
Same read-out and setting: the value for H-FVPTNVGSKAF-OH was 2.7 µM; that for H-FVPTDVGPEAF-OH was 0.47 µM; that for H-YVPTNVGSLAF-OH was 8.55 µM.
Same read-out and setting: the value for H-ILSSTNVGSEAF-OH was 10 µM; that for H-FVPTNPGSEAF-OH was greater than 10 µM.
Regarding H-NFVPTNVGSNTY-OH, the concentration for half-maximal inhibition (IC50) stood at 10 µM.
The same measure, in the same setting: the value for H-PTDVGAFAF-OH was 0.22 µM; that for H-FVPTNVGPEAF-OH was 0.28 µM; that for H-FVPTNVPSEAF-OH was greater than 10 µM.
Same read-out and setting: the value for H-YVPTNVGSFAF-OH was 4.79 µM; that for `CC(C)[C@H](NC(=O)[C@H](CC(=O)O)NC(=O)[C@@H](NC(=O)[C@@H]1CCCN1C(=O)[C@@H](NC(=O)[C@@H](N)Cc1ccccc1)C(C)C)[C@@H](C)O)C(=O)NCC(=O)NCC1CC1(C(=O)N[C@@H](Cc1ccccc1)C(=O)N[C@@H](C)C(=O)N[C@@H](Cc1ccccc1)C(=O)O)c1ccccc1` (some centres not stated) (H-FVPTDVG[X1]FAF-OH) was greater than 3 µM; that for H-NVAPTNVGSEAF-OH was 10 µM.
Take H-YVPTDVGSEAF-OH: the half-maximal inhibitory concentration (IC50) stood at 5 µM.
With H-YVPTNVGSAAF-OH, the half-maximal inhibitory concentration (IC50) is greater than 10 µM.

The next assay has as its target Calcitonin gene-related peptide type 1 receptor (Homo sapiens, UniProt Q16602). Described as §1. In a few lines: as §2
Take `CC(C)[C@H](NC(=O)[C@H](CC(N)=O)NC(=O)[C@@H](NC(=O)[C@@H]1CCCN1C(=O)[C@@H](NC(=O)[C@@H](N)Cc1ccc(O)cc1)C(C)C)[C@@H](C)O)C(=O)NCC(=O)N[C@@H](CO)C(=O)N[C@H](CCC(=O)O)C(=O)N[C@@H](C)C(=O)N[C@@H](Cc1ccccc1)C(=O)O`: the half-inhibitory concentration (IC50) entry is given as “No displacement”.
On the same count and under the same terms, the value for `C[C@H](NC(=O)[C@H](CCC(=O)O)NC(=O)[C@@H](N)Cc1ccc(O)cc1)C(=O)N[C@@H](Cc1ccccc1)C(=O)O` (H-YEAF-OH) was “No displacement”.
Same read-out and setting: the value for H-YVPTNVFSEAF-OH was “No displacement”; that for H-YVATNVGSEAF-OH was “No displacement”; that for H-YNVGSEAF-OH was “No displacement”.
Still for that read-out and setting: the value for H-YVPANVGSEAF-OH was “No displacement”.
Consider `CC(C)[C@H](NC(=O)[C@H](CC(N)=O)NC(=O)[C@@H](NC(=O)[C@@H]1CCCN1C(=O)[C@@H](NC(=O)[C@@H](N)Cc1ccc(O)cc1)C(C)C)[C@@H](C)O)C(=O)NCC(=O)N[C@@H](CO)C(=O)N[C@@H](CCC(=O)O)C(=O)N[C@@H](C)C(=O)N[C@H](Cc1ccccc1)C(=O)O`, for which the half-maximal inhibitory concentration (IC50) result is “No displacement”.
For `CC(C)[C@H](NC(=O)[C@H](CC(N)=O)NC(=O)[C@@H](NC(=O)[C@@H]1CCCN1C(=O)[C@H](NC(=O)[C@@H](N)Cc1ccc(O)cc1)C(C)C)[C@@H](C)O)C(=O)NCC(=O)N[C@@H](CO)C(=O)N[C@@H](CCC(=O)O)C(=O)N[C@@H](C)C(=O)N[C@@H](Cc1ccccc1)C(=O)O`, the IC50 worked out at 19 µM.
Still for that read-out and setting: the value for H-YVPTNVGS-OH was “No displacement”; that for H-YVPTNFGSEAF-OH was “No displacement”.
On the same count and under the same terms, the value for H-YSEAF-OH was “No displacement”; that for H-YVGSEAF-OH was “No displacement”; that for H-YVPFNVGSEAF-OH was “No displacement”.
Same read-out and setting: the value for H-YVPTNVGSEA-OH was “No displacement”.
Regarding `CC(C)[C@H](NC(=O)[C@@H](N)Cc1ccc(O)cc1)C(=O)N1CCC[C@H]1C(=O)O` (H-Tyr-Val-Pro-OH), the IC50 result is reported as “No displacement”.
Same read-out and setting: the value for H-YVPTNV-OH was “No displacement”.
On the same count and under the same terms, the value for H-YVPTNVASEAF-OH was “No displacement”; that for H-YVPTNAGSEAF-OH was “No displacement”; that for H-YVPTNVGSEFF-OH was “No displacement”.
The same measure, in the same setting: the value for H-YVPTNVGFEAF-OH was “No displacement”.
